Most compounds without a hit are left out; they make up all but 4.9% or so of the library.
STAT3 activator = activators of IL-6 induced STAT3 signaling; U3A cells, IL-6 STAT3-luciferase reporter, luminescence; 100% = signal with IL-6 EC80 alone; activation (% of control), % at 5.6 µM; 0.91% of 190,000 active;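 active means activation above the screen-wide mean of compound activation plus 3 SD, cut at about 130% in these data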
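Detection: reporter luminescence signal / Assay system: STAT1-lacking human U3A cells, STAT3 luciferase reporter / Incubation: compound pre-incubation 1 h before IL-6, then 6 h stimulation at 37 °C / Control set: IL-6-only high control / Read-out: % activation relative to IL-6 control / Probe or stimulus: Interleukin-6, 33 ng/mL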
NF-kB neuron act = raises NF-kB expression in human neuronal cells; fold change at 12.5 µM; 1.6% of 190,000 active; NF-kB reporter expression; stronger effect = higher value; in the data active means fold change above about 3.3
APP 5'UTR act = APP 5'UTR luciferase reporter activation | AID 1276 | activation, % at 2 µM | SH-SY5Y APP 5'UTR luciferase reporter, luminescence; zero percent = DMSO vehicle wells | 1% of 190,000 active;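 active means activation above a set limit, based on mean plus 3 SD of controls, cut at about 140% in these data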
STAT3 inh = reduces IL-6 driven STAT3 reporter signal; U3A cells, IL-6 STAT3-luciferase reporter, luminescence; host cell line lacks STAT1; inhibition, % at 5.5 µM; 0.89% of 190,000 active;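 active means inhibition above the mean inhibition across all screened compounds plus 3 SD, cut at about 44% in these data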
STAT1 inh = STAT1 signaling inhibition | 0.35% of 200,000 active | inhibition, % at 5.5 µM | NIH 3T3 STAT1-luciferase reporter, IFN-gamma, luminescence;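 active means inhibition above a set limit, the mean inhibition across all tested compounds plus 3 SD, cut at about 34% in these data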
STAT1 act = increases IFN-gamma driven STAT1 reporter signal. 2.6% of 200,000 active. NIH 3T3 STAT1-luciferase reporter, luminescence; 100% = IFN-gamma alone, no compound. activation (% of control), % at 5.5 µM;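 active means activation above the screen-wide mean activation plus 3 SD, cut at about 130% in these data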
A number is an active result; n = inactive; x = no result given.

SMILES	STAT3 activator	NF-kB neuron act	APP 5'UTR act	STAT3 inh	STAT1 inh	STAT1 act
Cc1cccn2cc(-c3ccccc3)nc12	n	4.3	154	n	n	138
O=C(/C=C/c1ccc2c(c1)OCO2)Nc1nc2ccccc2s1	n	n	156	n	n	146
c1ccc(OCCCn2nnc(-c3cccnc3)n2)cc1	n	n	n	n	n	n
COc1ccccc1/C=C1\CCCC2=C1Nc1nnnn1C2c1ccccc1OC (configuration not stated)	n	n	n	n	n	n
Cc1ccc2nsnc2c1NC(=O)c1ccc(-c2cc(Cl)ccc2Cl)o1	n	n	n	n	n	129
COc1ccc(C2=Nc3ccccc3OC2)cc1	n	8.37	n	n	n	n
Cc1nc(NCc2ccco2)c2c(C)c(C)sc2n1	138.7	n	n	n	n	193.2
O=C(Nc1cnc2ccccn2c1=O)c1ccc(F)cc1	n	n	n	n	n	n
CCN(Cc1ccccc1)C(=O)c1ccc(Cl)cc1[N+](=O)[O-]	n	n	n	n	n	n
CN(C)S(=O)(=O)c1cccc(-c2cn3cc(Cl)ccc3n2)c1	n	n	n	n	n	n
Cc1ccc(N2CN=C(c3ccccc3)NC2=S)cc1	n	n	n	n	n	130
O=C(C1CCCCC1)N1CCc2ccccc21	n	n	n	n	n	n
COc1ccccc1CNC(=O)N/C=C/c1ccc(Cl)cc1	n	n	n	n	n	n
CNC(=O)c1ccsc1NC(=O)c1ccc2c(c1)CCCC2	n	n	n	n	n	131
CCOc1ccc2nc(N3CCC(C(=O)N4CCN(C5CCCCC5)CC4)CC3)sc2c1	n	n	n	n	n	n
C=CCc1cccc(C=Nc2cccn3cc(-c4ccccc4)nc23)c1O	n	n	n	n	n	131.5
O=C(NCCN1CCOCC1)c1cc(-c2cccs2)on1	n	5.76	n	n	n	n
Cc1ccc(N=Nc2[nH]c3ccccc3c2O)cc1	170.9	n	n	n	n	129.5
Cc1ccc(C)n1NC(=O)c1ccccc1[N+](=O)[O-]	n	n	n	n	n	n
Cc1cc(C)nc(N/N=C/c2cc(C)n(CC(F)(F)F)c2C)n1	n	n	n	n	n	n
C/C(=N\NC(=O)Cc1cccc2ccccc12)c1ccncc1	n	n	n	n	n	n
Cc1ccc2c(CSc3nc4nc(C)cc(C)n4n3)cc(=O)oc2c1	n	n	n	n	n	n
c1cnc2nc(CSc3ncn[nH]3)cn2c1	n	n	n	n	n	n
COc1ccc(-c2nnc(NC(=O)C(C)C)s2)c(OC)c1	n	n	n	n	n	133
N#Cc1ccc(CSc2nnc(Nc3ccccc3)s2)cc1	n	n	n	n	n	n
SMILES	STAT3 activator	NF-kB neuron act	APP 5'UTR act	STAT3 inh	STAT1 inh	STAT1 act
COc1cc(/C=C/C(=O)O)cc(S(=O)(=O)N2CCc3ccccc3C2)c1OC	n	n	n	n	n	n
Cc1ccc(-n2c(C)nc3c(cnn3-c3ccccc3Cl)c2=O)cc1C	n	n	n	n	n	n
Cc1ccccc1CN1C(=O)c2ccccc2Sc2ccc(C(=O)O)cc21	n	n	n	n	n	n
Clc1ccc(-c2nc3ccncc3[nH]2)cc1	n	n	n	n	n	141
CCOc1ccc(-c2nnc(NC3=NCCCCC3)o2)cc1	n	4.1	n	n	n	n
N/C(=N\OC(=O)/C=C/c1ccccc1Cl)c1ccncc1	n	3.8	235	n	n	n
O=[N+]([O-])c1cccc(-c2csc(N/N=C/c3cccc(O)c3)n2)c1	n	n	n	n	n	n
Cc1cc(/C=C(\C#N)c2nc3ccccc3[nH]2)c(C)n1C	n	n	n	n	n	142.1
O=C(Cc1cccs1)Nc1nc2c(s1)CCCC2	n	6.07	n	n	n	131.1
Cc1nn(-c2ccc3ccccc3c2)c(=O)c2ccccc12	n	n	142	n	n	149
COc1ccc(-c2nnc(-c3ccc(N)cc3)o2)cc1	n	5.7	n	n	n	140
Cn1c(NC(=O)CCc2ccccc2)cc(=O)n(C)c1=O	n	n	n	n	n	138
COc1ccc2oc(=O)c(-c3nc4ccccc4o3)cc2c1	n	x	n	n	n	n
COc1ccc2cc(/C=C/C(=O)c3ccco3)c(Cl)nc2c1	n	n	n	n	n	n
COC(=O)C1CCN(CC(=O)NC(=O)NC2CCCCC2)CC1	n	n	n	n	n	n
CN(CC(=O)N1CCc2ccccc21)S(=O)(=O)c1cccs1	n	n	n	n	n	130
CN(C(=O)C1CCOC1)c1nnc(-c2ccccn2)s1 (configuration not stated)	n	n	n	n	n	132
COc1ccc(-c2nnc(SCC(=O)c3cccs3)o2)cc1	n	3.7	n	n	n	134
O=C(COc1ncnc2ccccc12)c1ccc(Cl)cc1	n	n	n	n	n	134
O=C(NC1CCCCCC1)c1c2c(nc3ccccc13)CCN(Cc1ccccc1)C2	n	n	n	n	n	n
COCCCNC(=S)N1CCN(c2ccccc2)CC1	n	n	n	n	n	n
CC(C)C(=O)Nc1ccc2oc(-c3cc(F)c(F)cc3Cl)nc2c1	n	n	n	n	n	n
COC(=O)c1ccc(NC(=S)NC2c3ccccc3CC2O)cc1 (configuration not stated)	n	4.04	n	n	n	n
C=CCNC(=O)COc1ccc(Br)cc1Cl	n	n	n	n	n	131.9
C=CCNC(=O)c1sccc1Oc1ccc(F)cc1[N+](=O)[O-]	n	n	n	n	n	n
SMILES	STAT3 activator	NF-kB neuron act	APP 5'UTR act	STAT3 inh	STAT1 inh	STAT1 act
C/C(CC(=O)NC(C)(C)C)=N\NC(=O)c1ccccc1N	n	n	n	n	n	128.6
O=C(Nc1ccc2ncccc2c1)c1cc(Cl)ccc1Cl	n	n	n	n	n	n
O=C(Nc1cc2c(cc1Cl)OCCCO2)c1ccco1	n	n	n	n	n	146.5
O=C(Nc1ccc(Cl)cc1)N1CCc2ccccc2C1	n	n	n	n	n	139.0
O=C(c1cccc(S(=O)(=O)N2CCOCC2)c1)N(Cc1ccc(F)cc1)Cc1ccco1	134.0	n	n	n	n	n
O=C(O)c1ccc(Nc2nc(-c3ccccc3)cs2)cc1	n	4.72	n	n	n	145.2
Cc1ccc(-c2c3c(nc4sc(C(N)=O)c(N)c24)CCC3)cc1	n	n	n	n	n	n
O=C(CSc1nc(-c2cccs2)cc(C(F)(F)F)n1)Nc1cc(OCC(F)(F)C(F)F)cc([N+](=O)[O-])c1	n	n	n	n	n	n
COc1cccc(NC(=O)C(=O)N2CCOCC2)c1	n	n	x	n	n	135.8
c1ccc2nc(-c3ccc(N4CCOCC4)cc3)ccc2c1	n	n	x	99	68	n

Compound activity from PubChem.
